Rows were chosen to be rich in hits. Some 1.9% of all compounds tested hit in one or more screens of this group.
PP5 primary: PP5 (human) phosphatase inhibition; inhibition, % at 6.7 µM; purified PP5c, OMFP substrate fluorescence; P53041; 0.18% of 320,000 active;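 active = inhibition above the campaign's mean inhibition across all tested compounds plus 3 SD, cut at about 9.5% in these data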;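 also: 0% = DMSO only and 100% = 100 µM cantharidin control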
PP1 inh: counter-screen for PP5 inhibitors: inhibitors of human PP1-alpha; P62136; purified PP1alpha, OMFP fluorescence; inhibition, % at 6.7 µM; 0.9% of 320,000 active; AID 2235;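 active = inhibition above the mean inhibition of all tested compounds plus 3 SD, computed separately for each screening campaign, cut at about 15% in these data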
STEP block: inhibitors of human striatal-enriched phosphatase STEP | recombinant STEP, OMFP fluorogenic substrate, fluorescence | inhibition, % at 20 µM | 0.25% of 360,000 active | AID 588621;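 active = inhibition at 20 µM, scaled per plate between control wells, above about 37%, limit read from the data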;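 also: 0% = DMSO with enzyme and substrate and 100% = substrate only without enzyme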
Target sequence (P54829 whole entry, looked up): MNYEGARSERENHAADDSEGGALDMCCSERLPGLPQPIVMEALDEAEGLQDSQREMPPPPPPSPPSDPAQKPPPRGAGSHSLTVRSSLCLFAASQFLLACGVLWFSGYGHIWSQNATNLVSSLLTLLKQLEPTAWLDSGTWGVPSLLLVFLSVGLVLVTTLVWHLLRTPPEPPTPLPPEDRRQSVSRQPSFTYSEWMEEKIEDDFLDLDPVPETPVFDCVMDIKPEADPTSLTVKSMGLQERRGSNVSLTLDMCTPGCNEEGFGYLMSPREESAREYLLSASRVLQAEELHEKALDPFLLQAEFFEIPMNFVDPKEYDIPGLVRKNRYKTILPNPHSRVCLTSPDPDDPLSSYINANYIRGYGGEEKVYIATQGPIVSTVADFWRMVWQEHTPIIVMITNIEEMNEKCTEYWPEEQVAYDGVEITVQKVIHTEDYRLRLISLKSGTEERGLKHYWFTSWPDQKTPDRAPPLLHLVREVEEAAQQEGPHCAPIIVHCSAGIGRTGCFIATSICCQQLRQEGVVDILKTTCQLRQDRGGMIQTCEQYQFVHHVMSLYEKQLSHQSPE
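medium = Bis-Tris buffer pH 6.0, 2.5 mM DTT, 0.005% Tween 20 | test system = STEP (striatal-enriched tyrosine phosphatase) enzyme, cell-free | measure = normalized % inhibition | compound dosing = 20 µM, 1% DMSO | also added = 25 µM OMFP | schedule = reaction 20 min, ambient temperature | measured by = fluorescence read at 480 nm ex / 540 nm em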
LMPTP inh: LMPTP (human) inhibition | P24666 | recombinant LMPTP-A, OMFP fluorogenic substrate, fluorescence intensity | inhibition, % at 20 µM | 0.22% of 360,000 active;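 active = compounds that cut the enzyme signal by at least half of the control window in the single-dose screen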;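 also: plate controls were DMSO wells with enzyme plus substrate for no effect and substrate without enzyme for full effect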
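material = LMPTP-A | quantity = 0.625 nM enzyme | reagent = OMFP substrate, 400 µM final | buffer or medium = Bis-Tris pH 6.0, DTT, detergent | detection = endpoint fluorescence intensity from OMFP dephosphorylation | dosing = single 20 µM dose | read-out basis = % inhibition relative to no-enzyme and uninhibited control wells | control set = no-enzyme and uninhibited controls | timing = 50 min at room temperature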
Scp-1 inhibitor: Scp-1 (human) phosphatase inhibition; 0.88% of 340,000 active; inhibition, % at 20 µM; AID 493091; Recombinant Scp1, phosphopeptide, malachite green phosphate absorbance;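 active = inhibition above about 50% at 20 µM, limit read from the data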;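 also: plate controls were DMSO wells with enzyme for no effect and wells lacking enzyme for full effect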
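Test system: SCP-1 phosphatase catalytic domain, residues 76-261; measured by: colorimetric phosphate reagent with accelerator and stabiliser, absorbance at 630 nm; timing: enzyme reaction 45 min at room temperature, colour 5 min, stabilisation 30 min; also added: Phosphorylated 17-residue peptide substrate; compound dosing: one concentration, 20 µM, with 1.0% DMSO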
PP1 confirm: human PP1 phosphatase inhibition, confirmation. shares compounds with PP1 inh. purified PP1alpha, OMFP substrate fluorescence. inhibition, % at 6.7 µM. 52% of 1,900 active. AID 2358;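 active = mean PP1 inhibition above a set limit taken from the earlier primary screen, cut at about 15% in these data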
PP5 inh counter: inhibits human PP5 phosphatase in PP1 counter-screen. shares compounds with PP1 inh. purified PP5c, OMFP fluorescence. inhibition, % at 6.7 µM. 4% of 1,900 active. AID 2360;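 active = mean PP5 inhibition over triplicate wells above about 9.5% taken from the earlier PP1 screen, limit read from the data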
Starred values were filed as active, the others as inactive; . = no result shown; ! = not confirmed by another sample.

SMILES	PP5 primary	PP1 inh	STEP block	LMPTP inh	Scp-1 inhibitor	PP1 confirm	PP5 inh counter
CCCn1c(SCC(=O)NCc2cccs2)nc2c1c(=O)n(C)c(=O)n2C	0	-3	-5	0	-6	.	.
CC1(C)CC(=O)c2c(O)cc(OCC(=O)N3CCN(c4ccccc4)CC3)cc2O1	3	20*	1	1	18	-2	-5
Cn1c(NCc2cccnc2)nc2cc(-c3cccc(C(F)(F)F)c3)sc2c1=O	.	.	0	3	.	.	.
COc1ccc(NS(=O)(=O)c2ccc3c(c2)[C@H]2C=CC[C@H]2[C@@H](c2ccc(C(=O)O)cc2)N3)cc1	3	19*	3	4	14	6	-2
COc1ccc(Cn2c(SCc3ccc(C)cc3)nc3cc(OC)c(OC)cc3c2=N)cc1Cl	6	21*	15	18	21	5	2
COC(=O)[C@]12CCCCC=C1N(Cc1ccc3c(c1)OCO3)C(=O)[C@H](CC(=O)NCc1ccc(OC)c(OC)c1)C2	.	.	.	0	.	.	.
COCc1nnc(NC(=O)c2ccc(S(=O)(=O)N(C)c3ccccc3)cc2)o1	3	22*	4	-1	-7	6	-3
Cc1cccc(NC(=O)C2C3C=CC(C4CC34)C2C(=O)O)c1 (stereo not drawn)	3	5	1	0	3	.	.
Clc1ccc2oc(-c3cccnc3)nc2c1	-3	-3	-1	-1	0	.	.
CC(=O)Nc1nc(=S)ss1	3	-2	2	-1	1	.	.
CCN1C(=O)[C@H]2[C@@H](c3ccc(OC)cc3)N3C(=O)CN(CC4CC4)C(=O)[C@@]3(C)[C@H]2C1=O	0	-1	-1	-2	-4	.	.
COc1ccc(-c2c(C(F)(F)F)[nH]n3c(=O)cc(-c4ccccc4)nc23)cc1	7	25*	0	-2	-4	42*	3
O=C1NC(=S)S/C1=C1\Sc2ccccc2N1CCCS(=O)(=O)O	0	0	6	-1	-2	.	.
CN([C@@H](Cc1ccc(OS(=O)(=O)c2cccc3cnccc23)cc1)C(=O)N1CCN(c2ccccc2)CC1)S(=O)(=O)c1cccc2cnccc12	1	29*	2	5	-1	20*	2
Cc1cccc(NC(=S)NCc2ccc3c(c2)cc(C)n3C)c1C	3	18*	0	14	4	3	-1
C=Cc1c(C)c2cc3[nH]c(cc4nc(cc5nc(cc1[nH]2)C(C)=C5CCC(=O)O)C(CCC(=O)O)=C4C)c(C)c3C=C	5	61*	1	5	64*!	41*	4
COc1cc(Br)cc(/C=N/NC(=O)Cc2ccccc2)c1O	1	19*	-2	1	-3	14	-4
S=c1[nH]nc(-c2cc(-c3ccccc3)n[nH]2)n1/N=C/c1ccc(Br)s1	-2	28*	3	28	0	33*	-2
O=C(NCc1ccc(Cl)cc1)c1cc(-c2cccs2)on1	0	21*	-3	1	-8	25*	-3
N#Cc1c(SCC(=O)Nc2nncs2)sc2c(O)cc(=O)[nH]c12	-2	42*	38	4	81*	10	6
O=C(Nc1nnc(-c2ccc3c(c2)CCCC3)o1)c1ccccc1Cl	3	25*	1	2	-7	25*	2
Cn1c(O)c(/C=N/NC(=O)c2cc3ccccc3cc2O)c2ccccc21	3	22*	-3	3	-11	16*	-3
O=C1Nc2ccccc2/C1=C/c1cccnc1	0	-4	0	0	4	.	.
COCc1cc(=O)[nH]c(SCCS(=O)(=O)c2ccc(C)cc2)n1	-3	-4	0	-2	8	.	.
C#CCOCCOCCOCCNc1nc(N2CCN(C(=O)CCCCCCCCCCNC(=O)[C@H]([C@@H](C)CC)n3cc(CCCCN=C(N)N)nn3)CC2)nc(N2CCN(C(=O)CCCCCCCCCCNC(=O)[C@H](CCCCN)n3cc(C)nn3)CC2)n1	6	70*	.	.	40	57*	2
SMILES	PP5 primary	PP1 inh	STEP block	LMPTP inh	Scp-1 inhibitor	PP1 confirm	PP5 inh counter
CCOc1cc(C)c(C(C)C)cc1S(=O)(=O)N1CCOCC1	1	-3	-1	0	-2	.	.
CCOc1cccc(/C=C/c2ccc3cccc(O)c3n2)c1OC	2	21*	6	5	-7	15*	-2
COC(=O)c1cc(NC(=O)c2ccoc2C)cc(C(=O)OC)c1	3	-3	-2	0	-5	.	.
COc1ccc2c3c(cccc13)C(=O)N(O)C2=O	0	26*	0	0	30	42*	-3
O=C(Nc1nnc(-c2ccc(F)cc2)o1)c1cccc([N+](=O)[O-])c1	1	19*	3	1	-8	16*	3
CSCCC(NC(=O)c1ccc([N+](=O)[O-])cc1Cl)C(=O)OCC(=O)NC(=O)CN1CCCC1=O (stereo not drawn)	-1	39*	-4	-1	0	-1	-3
O=C(CSCC(=O)OCC(=O)N1CCN(C(=O)c2ccco2)CC1)Nc1ccc(Cl)cc1	.	.	-3	1	.	.	.
c1ccc(-[n+]2nc(Nc3cccc4ccccc34)sc2-c2c3ccccc3cc3ccccc23)cc1	3	31*	6	29	22	30*	1
Cc1cc(C)c(C#N)c(Nc2ccccc2)n1	1	2	-2	-1	6	.	.
COc1ccc([C@H]2Oc3cc(O)cc(O)c3C(=O)C2[C@@H]2C(=O)c3c(O)cc(O)cc3O[C@@H]2c2ccc(OC)cc2)cc1 (stereo partly drawn)	5	25*	.	.	-9	8	4
O=C(CCN1C(=O)/C(=C\c2cccs2)SC1=S)Nc1ccc(C(=O)O)cc1	-1	0	8	14	10	.	.
CCCCN(CC)S(=O)(=O)c1ccc(C(=O)Nc2nnc(-c3ccccc3Cl)o2)cc1	0	8	-12	-2	.	.	.
O=P(O)(O)CP(=O)(O)O	5	25*	.	.	.	38*	5
Cc1ccc(-n2c(C)cc(C(=O)COC(=O)c3ccc[nH]c3=O)c2C)cc1C	0	21*	1	4	-8	16*	-5
CCOC(=O)C1=C(C)Nc2ccccc2N/C1=N\S(=O)(=O)c1ccc(Cl)cc1	4	-4	-3	-1	-7	.	.

Source: PubChem BioAssay (several laboratories)
